Measured values from different studies.
VIPR1: Vasoactive intestinal polypeptide receptor 1 (VIPR1, Homo sapiens, UniProt P32241)
MAOA: Amine oxidase [flavin-containing] A (MAOA, Homo sapiens, UniProt P21397)
LDHA: L-lactate dehydrogenase A chain (LDHA, Homo sapiens, UniProt P00338)
Tspo: Translocator protein (Tspo, Rattus norvegicus, UniProt P16257)
Rps6ka1: Ribosomal protein S6 kinase alpha-1 (Rps6ka1, Rattus norvegicus, UniProt Q63531)
PRMT3: Protein arginine N-methyltransferase 3 (PRMT3, Homo sapiens, UniProt O60678)

| Compound | target | assay | conditions | inhibition |
| --- | --- | --- | --- | --- |
| O=C(c1ccc(Cl)cc1)N(Cc1ccccc1)C1CCCCC1 | VIPR1 | cell-free assay | 10 µM | -0.7% |
| O=C(Nc1cc(Cl)cc(Cl)c1)c1cc(Cl)ccc1O | MAOA | enzyme activity, inhibitor | 1 µM, 20 min | 4% |
| COC(=O)CN=c1scc(-c2ccccc2)n1-c1ccccc1[N+](=O)[O-] | LDHA | enzyme activity, inhibitor, fluorescence | 100 µM, pH 7.2 | 53% |
| CCCNc1nc2ccccc2n1Cc1ccc(Cl)cc1 | Tspo | cell-free assay | 10 µM | 49.2% |
| Cc1ccc(-n2nc(C(C)(C)C)cc2NC(=O)Nc2ccc(OCCN3CCOCC3)c3ccccc23)cc1 | Tyrosine-protein phosphatase non-receptor type 1 (PTPN1, Homo sapiens, UniProt P18031) | enzyme activity, inhibitor | 10 µM | 18% |
| CCN(CC)CCNC(=O)c1c(C)[nH]c(/C=C2\C(=O)Nc3ccc(F)cc32)c1C | Cyclin-dependent kinase-like 2 (CDKL2, Homo sapiens, UniProt Q92772) | binding, competition with immobilised ligand | 10 µM | 92% |
| O=C(Nc1ccc(OC(F)(F)F)cc1)c1cc(Cl)ccc1O | MAOA | enzyme activity, inhibitor | 1 µM, 20 min | 74% |
| Cc1ccc(Nc2nccc(N(C)c3ccc4c(C)n(C)nc4c3)n2)cc1S(N)(=O)=O | Rps6ka1 | enzyme activity, inhibitor | 10 µM | 41% |
| N=C(NCCCSC[C@H]1O[C@@H](n2cnc3c(NCCCc4ccccc4)ncnc32)[C@H](O)[C@@H]1O)NC1CCCCC1 | PRMT3 | enzyme activity, inhibitor, fluorescence | 10 µM | -5.11% |
| COC(=O)CN=c1scc(-c2ccccc2)n1-c1ccc(OC)cc1 | LDHA | enzyme activity, inhibitor, fluorescence | 100 µM, pH 7.2 | 49% |
| N=C(NCCCSC[C@H]1O[C@@H](n2cnc3c(NCCCc4ccccc4)ncnc32)[C@H](O)[C@@H]1O)NCCc1ccccc1 | PRMT3 | enzyme activity, inhibitor, fluorescence | 10 µM | 1.64% |
| Oc1cccc(Nc2nc(-c3ccc(F)cc3F)cs2)c1 | Tspo | ligand displacement, radioligand | 10 µM | 63% |
| Nc1ncnc2c1ncn2[C@@H]1O[C@H](CSCCNC(=O)NCc2ccccc2)[C@@H](O)[C@H]1O | PRMT3 | enzyme activity, inhibitor, radiometric | 10 µM | > 95% |
| CCCCNC(=N)NCCCSC[C@H]1O[C@@H](n2cnc3c(NCCCc4ccccc4)ncnc32)[C@H](O)[C@@H]1O | PRMT3 | enzyme activity, inhibitor, fluorescence | 10 µM | 11.1% |
| CC[C@H](C)[C@H](NC(=O)[C@H](CCC(N)=O)NC(=O)[C@H](CC(C)C)NC(=O)[C@H](CCSC)NC(=O)[C@H](CCCCN)NC(=O)[C@H](CO)NC(=O)[C@H](CO)NC(=O)[C@H](CCSC)NC(=O)[C@H](CC(C)C)NC(=O)[C@H](CC(N)=O)NC(=O)[C@@H](NC(=O)[C@@H](NC(=O)[C@H](CO)NC(=O)[C@H](CC(C)C)NC(=O)[C@H](CS)NC(=O)[C@H](CCCNC(=N)N)NC(=O)[C@H](CC(=O)O)NC(=O)[C@H](Cc1c[nH]c2ccccc12)NC(=O)[C@H](Cc1ccccc1)NC(=O)[C@H](C)NC(=O)[C@H](CCC(=O)O)NC(=O)[C@@H](N)CCCCN)C(C)C)[C@@H](C)CC)C(=O)N[C@@H](CC(N)=O)C(=O)N[C@@H](C)C(=O)O | Cyclin-dependent kinase 5, with p25 (CDK5, Homo sapiens, UniProt Q00535) | enzyme activity, inhibitor, radiometric | 1 µM | 0% |
| N#Cc1cc(Cn2c(N3CCCC3)nc3ccccc32)ccc1F | Tspo | cell-free assay | 10 µM | 76.7% |
| COc1cc(/C=C/C(=O)N2CCc3ccccc3C2)ccc1OCc1ccccc1 | MAOA | enzyme activity, inhibitor, fluorescence | 62.5 µM | 20.6% |
| C#CCNC(=N)NCCCSC[C@H]1O[C@@H](n2cnc3c(NCCCc4ccccc4)ncnc32)[C@H](O)[C@@H]1O | PRMT3 | enzyme activity, inhibitor, fluorescence | 10 µM | 6.56% |

| Compound | target | assay | conditions | inhibition |
| --- | --- | --- | --- | --- |
| N#Cc1ccc(NC(=O)c2ccc(Cl)cc2)cc1 | MAOA | enzyme activity, inhibitor | 1 µM, 20 min | 72% |
| O=C(OC(C(F)(F)F)C(F)(F)F)N1CCC(CCn2nnc3ccccc32)CC1 | Fatty-acid amide hydrolase 1 (Faah, Rattus norvegicus, UniProt P97612) | enzyme activity, inhibitor | 10 µM | 47% |
| CN1CC(Oc2cnc(C#N)cc2-c2ccn3nc(NC(=O)C4CC4)cc3c2)C1 | Cyclin-dependent kinase-like 4 (CDKL4, Homo sapiens, UniProt Q5MAI5) | enzyme activity, inhibitor | 1 µM | -9% |
| COc1cc(NC(C)=O)c(Cl)cc1C(=O)Nc1nccs1 | Alpha-1A adrenergic receptor (ADRA1A, Homo sapiens, UniProt P35348) | cell-free assay | 10 µM | 13.9% |
| CNC(=O)c1cc(Oc2ccc(NC(=O)Nc3ccc(Cl)c(C(F)(F)F)c3)cc2)ccn1 | Rps6ka1 | enzyme activity, inhibitor | 0.3 µM | 11% |
| O=C(Nc1cccc(Cl)c1)c1cc(Cl)ccc1O | MAOA | enzyme activity, inhibitor | 1 µM, 20 min | 15% |
| COC(=O)CN=c1scc(-c2ccccc2)n1-c1ccc(Cl)cc1 | LDHA | enzyme activity, inhibitor, fluorescence | 100 µM, pH 7.2 | 41% |
| COc1ccc2c(c1)[C@H](NCCC(C)C)C[C@H]2c1ccc(Cl)c(Cl)c1 (relative stereo) | Glutathione reductase, mitochondrial (GSR, Homo sapiens, UniProt P00390) | enzyme activity, inhibitor | 25 µM | < 12% |
| O=C(Nc1ccc(C(F)(F)F)cc1)c1cc(Cl)ccc1O | MAOA | enzyme activity, inhibitor | 1 µM, 20 min | 82% |
| N=C(NCCCSC[C@H]1O[C@@H](n2cnc3c(NCCCc4ccccc4)ncnc32)[C@H](O)[C@@H]1O)NCC1CC1 | PRMT3 | enzyme activity, inhibitor, fluorescence | 10 µM | -19.4% |
| O=C1N=C(N2CCCCN2)S/C1=C\c1ccc(F)cc1O | VIPR1 | ligand displacement, radioligand | 10 µM | 11% |
| O=C(Nc1ccc([N+](=O)[O-])cc1Cl)c1ccc2ccccc2c1 | MAOA | enzyme activity, inhibitor | 1 µM, 20 min | 11% |
| N=C(NCCCSC[C@H]1O[C@@H](n2cnc3c(NCCCc4ccccc4)ncnc32)[C@H](O)[C@@H]1O)NCc1ccccc1 | PRMT3 | enzyme activity, inhibitor, fluorescence | 10 µM | -4.37% |
| O=C(Nc1ccc([N+](=O)[O-])cc1Cl)c1ccc2c(c1)OCO2 | MAOA | enzyme activity, inhibitor | 1 µM, 20 min | 9% |
| COC(=O)CN=c1scc(-c2ccccc2)n1-c1ccccc1OC | LDHA | enzyme activity, inhibitor, fluorescence | 100 µM, pH 7.2 | 48% |
| N#Cc1ccc(NC(=O)c2ccc3c(c2)OCO3)cc1 | MAOA | enzyme activity, inhibitor | 1 µM, 20 min | 38% |
| N=C(NCCCN)NCCCSC[C@H]1O[C@@H](n2cnc3c(NCCCc4ccccc4)ncnc32)[C@H](O)[C@@H]1O | PRMT3 | enzyme activity, inhibitor, fluorescence | 10 µM | 1.09% |
| CCN(c1cc(C#CCN2CCOCC2)cc(C(=O)NCc2c(C)cc(C)[nH]c2=O)c1C)[C@H]1CC[C@H](N(C)CCOC)CC1 | PRMT3 | enzyme activity, inhibitor | 1 µM | 10% |
